PAFAH1B2 inh: PAFAH1B2 (human) inhibition; P68402; recombinant PAFAH1B2, FP-rhodamine activity probe, fluorescence polarization; inhibition, % at 3.39 µM; 340,000 tested, 1.2% active;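 active means inhibition above the mean of all tested compounds plus 3 SD, cut at about 24% in these data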;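 further: 0% = enzyme with DMSO and 100% = wells lacking PAFAH1B2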
Target sequence (P68402 whole entry, looked up): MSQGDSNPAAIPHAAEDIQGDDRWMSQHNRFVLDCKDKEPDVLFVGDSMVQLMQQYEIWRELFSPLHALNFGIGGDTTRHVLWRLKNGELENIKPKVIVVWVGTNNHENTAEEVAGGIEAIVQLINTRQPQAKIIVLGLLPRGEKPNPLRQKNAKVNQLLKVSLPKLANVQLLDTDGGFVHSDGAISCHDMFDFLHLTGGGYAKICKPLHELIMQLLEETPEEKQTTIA
PREPL inhibitor: human PREPL enzyme inhibition. Q4J6C6. recombinant PREPL, fluorescence polarization activity-based probe. inhibition, % at 5.96 µM. 320,000 tested, 0.68% active. AID 2751; in the data active means inhibition above about 43%;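 further: 0% = enzyme with DMSO and 100% = wells lacking enzyme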
PAFAH2 inh: PAFAH2 (human) inhibition; Q99487; recombinant PAFAH2, FP-rhodamine activity probe, fluorescence polarization; inhibition, % at 3.39 µM; 340,000 tested, 0.99% active;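 active means inhibition above the mean over all tested compounds plus 3 SD, cut at about 30% in these data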;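 further: inhibitors block probe labeling of enzyme so polarization drops; 0% = enzyme with DMSO and 100% = wells lacking PAFAH2 protein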
Apaf1 inhib: human Apaf-1 inhibition; reconstituted apoptosome caspase-3 activity, DEVD-Rh110 fluorescence; inhibition, % at 20 µM; 330,000 tested, 0.71% active; AID 489030; active means inhibition of at least 40% at 20 µM;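 further: plate controls were DMSO wells for no effect and DEVD-CHO caspase inhibitor wells for full effect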
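System – cell-free apoptosome with Apaf-1, procaspase-3 and caspase-9 · Buffer or medium – pH 7.5 Hepes buffer with CHAPS, BSA, DTT · Also added – cytochrome c with DEVD-Rh110 · Times – 30 min compound preincubation, 50 min activation, room temperature · Technique – Rh110 fluorescence intensity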
PAFAH1B3 FP inh: PAFAH1B3 (human) inhibition. recombinant PAFAH1B3, FP-rhodamine probe, fluorescence polarization. Q15102. 340,000 tested, 0.28% active. inhibition, % at 3.39 µM;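 active means inhibition above the screen-wide average of all tested compounds plus 3 SD, cut at about 25% in these data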;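 further: 0% = enzyme with DMSO only and 100% = wells lacking PAFAH1B3 protein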
Target sequence (Q15102 whole entry, looked up): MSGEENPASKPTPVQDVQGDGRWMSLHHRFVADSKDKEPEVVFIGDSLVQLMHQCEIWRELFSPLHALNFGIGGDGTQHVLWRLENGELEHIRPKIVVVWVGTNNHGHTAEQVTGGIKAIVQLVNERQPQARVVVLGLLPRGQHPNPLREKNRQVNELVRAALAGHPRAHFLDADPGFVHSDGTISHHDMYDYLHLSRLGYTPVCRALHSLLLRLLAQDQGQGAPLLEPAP
pPAFAH inh: pPAFAH (human) enzyme inhibition; AID 463082; recombinant pPAFAH, FP-rhodamine probe fluorescence polarization; inhibition, % at 3.39 µM; 330,000 tested, 1.5% active; Q13093;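 active means inhibition above the mean inhibition across the screen plus 3 SD, cut at about 25% in these data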;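 further: inhibitors block binding of the rhodamine activity-based probe so polarization drops; 0% = enzyme with DMSO and 100% = wells lacking pPAFAH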
PAFAH2 FP conf: confirmation of human PAFAH2 inhibitors; recombinant PAFAH2, FP-rhodamine activity probe, fluorescence polarization; 2,300 tested, 65% active; inhibition, % at 3.39 µM; shares compounds with PAFAH2 inh;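 active means mean inhibition over three repeats above a set limit taken from the earlier primary screen, cut at about 30% in these data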;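 further: inhibitor blocks binding of rhodamine activity probe so polarization falls; 0% = enzyme with DMSO and 100% = wells lacking PAFAH2 protein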
The depositor's hits bear a star. Only some compounds are listed: those with a hit (about 3.5% of all), similar ones and a draw of the others.

How did O=C(COC(=O)/C=C/c1ccco1)Nc1ncc(C(F)(F)F)cc1Cl do in these assays?
PAFAH1B2 inh: 0; PREPL inhibitor: -4; PAFAH2 inh: 8; Apaf1 inhib: 5; PAFAH1B3 FP inh: 1; pPAFAH inh: 17

What do the screens show for `Brc1ccccc1OCCCCn1cnc2ccccc21`?
PAFAH1B2 inh: 4; PREPL inhibitor: -10; PAFAH2 inh: 35*; Apaf1 inhib: 8; PAFAH1B3 FP inh: 2; pPAFAH inh: 2; PAFAH2 FP conf: 4

What do the screens show for `COc1ccc(/C=C/C(=O)OCC(=O)NC2CCCC2)cc1OC`?
PAFAH1B2 inh: 2; PREPL inhibitor: -6; PAFAH2 inh: 83*; Apaf1 inhib: -4; PAFAH1B3 FP inh: 16; pPAFAH inh: 10; PAFAH2 FP conf: 78*

Results for COc1ccc(NC(=O)/C(C#N)=C/c2ncc([N+](=O)[O-])n2C)c(OC)c1 ?
PAFAH1B2 inh: 3; PREPL inhibitor: 4; PAFAH2 inh: 2; Apaf1 inhib: -5; PAFAH1B3 FP inh: 0; pPAFAH inh: 4

How did COc1ccc(O)c(C(=O)c2cnn(C(=O)c3cc(C)oc3C)c2)c1 do in these assays?
PAFAH1B2 inh: 5; PREPL inhibitor: -4; PAFAH2 inh: 41*; Apaf1 inhib: 9; PAFAH1B3 FP inh: 3; pPAFAH inh: 2; PAFAH2 FP conf: 21

How did Cc1cc2c(cc(C(=O)OC(C)C(=O)NCc3ccc(F)cc3)n2C)o1 (centres undefined) do in these assays?
PAFAH1B2 inh: 2; PAFAH2 inh: 2; PAFAH1B3 FP inh: 9

Results for CCOC(=O)c1ccccc1NC(=O)COC(=O)c1ccc(C)c(S(=O)(=O)N2CCOCC2)c1 ?
PAFAH1B2 inh: -4; PREPL inhibitor: -4; PAFAH2 inh: 17; Apaf1 inhib: 17; PAFAH1B3 FP inh: 4; pPAFAH inh: 4

Results for CN(Cc1ccco1)C(=O)c1cc2c(s1)-c1ccc(Cl)cc1S(=O)(=O)C2 ?
PAFAH1B2 inh: -1; PREPL inhibitor: 21; PAFAH2 inh: 51*; Apaf1 inhib: 1; PAFAH1B3 FP inh: 3; pPAFAH inh: 2; PAFAH2 FP conf: -10

Results for Cc1cc(C)cc(OCCN2CCOCC2)c1 ?
PAFAH1B2 inh: 2; PREPL inhibitor: -7; PAFAH2 inh: -1; Apaf1 inhib: -4; PAFAH1B3 FP inh: 12; pPAFAH inh: 1

How did Cn1cccc1C(=O)NCC1COc2ccccc2O1 (centres undefined) do in these assays?
PAFAH1B2 inh: 2; PAFAH2 inh: -8; Apaf1 inhib: 5; PAFAH1B3 FP inh: -4

Results for O=C(COC(=O)c1ccccc1)NCCC1=CCCCC1 ?
PAFAH1B2 inh: 2; PREPL inhibitor: 3; PAFAH2 inh: 35*; Apaf1 inhib: -7; PAFAH1B3 FP inh: 0; pPAFAH inh: 9; PAFAH2 FP conf: 31*

How did Cc1ccccc1C(=O)N=c1c(C#N)cc2c(=O)n3cccc(C)c3nc2n1Cc1ccco1 do in these assays?
PREPL inhibitor: 7; Apaf1 inhib: 18; pPAFAH inh: 2

Results for COc1ccc(-n2c(CCc3ccccc3)nnc2SCC(=O)NCc2ccccc2)cc1 ?
PAFAH1B2 inh: 6; PREPL inhibitor: 7; PAFAH2 inh: 1; Apaf1 inhib: 11; PAFAH1B3 FP inh: -4; pPAFAH inh: 11

How did O=C(COC(=O)C1CCCCC1)Nc1cc([N+](=O)[O-])ccc1F do in these assays?
PAFAH1B2 inh: 18; PREPL inhibitor: 9; PAFAH2 inh: 49*; Apaf1 inhib: 9; PAFAH1B3 FP inh: 12; pPAFAH inh: 10; PAFAH2 FP conf: 28

What do the screens show for `Cc1ccc(NC(=O)COC(=O)/C=C/c2cccc(Cl)c2)cc1S(=O)(=O)N1CCOCC1`?
PAFAH1B2 inh: 5; PREPL inhibitor: 17; PAFAH2 inh: 60*; Apaf1 inhib: 20; PAFAH1B3 FP inh: -9; pPAFAH inh: -1; PAFAH2 FP conf: 50*
